An excerpt weighted towards active compounds, which were near 2.8% of everything screened.
E-sel inducer: E-selectin induction in HUVECs, primary screen, imaging, HUVEC, immunofluorescence imaging, single point. normalized: neutral wells 0, TNF-alpha wells 100. activation, % at 7.58 µM. 260,000 tested, 0.37% active;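 active = mean E-selectin-positive cell signal at least 10% of the positive control, reached in at least 60% of replicates, without over 20% cell loss; inconclusive = no rule given, readout overlaps actives, possibly toxicity-flagged; inactive = the rest, including those meeting only one limit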
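Test system: HUVEC; input: 3,000 HUVEC/well; measured by: immunofluorescence imaging; read-out: % PE-positive cells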
SIRT5 inh: SIRT5 desuccinylase inhibitors, primary screen, biochemical, fluorescence imaging, single point, set 5; NAD-dependent protein deacylase sirtuin-5, mitochondrial (Homo sapiens), Q9NXA8; Purified SirT5, succinyl-peptide AMC, trypsin-coupled fluorescence; inhibition, % at 15 µM; 330,000 tested, 1.1% active; in the data active = inhibition above about 15%; inconclusive = no clear call, values can overlap the other calls
Target sequence (Q9NXA8 whole entry, looked up): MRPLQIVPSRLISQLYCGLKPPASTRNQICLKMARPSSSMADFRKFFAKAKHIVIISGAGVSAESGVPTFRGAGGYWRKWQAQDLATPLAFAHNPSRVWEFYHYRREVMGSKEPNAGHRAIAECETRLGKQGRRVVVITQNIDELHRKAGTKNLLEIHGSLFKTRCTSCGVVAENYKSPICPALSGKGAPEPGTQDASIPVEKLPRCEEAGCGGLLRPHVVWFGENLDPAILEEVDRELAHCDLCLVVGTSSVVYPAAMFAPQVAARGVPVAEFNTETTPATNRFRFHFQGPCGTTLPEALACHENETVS
DENV2 CPE: inhibitors of DENV2 cytopathic effect, primary screen, cell-based, plate reader, single concentration; DENV2-infected cells, cytopathic effect rescue; CPE inhibition, % at 9.99 µM; 350,000 tested, 1.7% active; in the data active = CPE inhibition above about 20%, passing the limit was not always enough; inconclusive = no clear call, values can overlap the other calls; tested in BHK-21 cells;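 note: 0% = median of neutral control wells and 100% = median of positive control wells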
Numbers without * were called inactive; ? = inconclusive; . = no result shown.

SMILES	E-sel inducer	SIRT5 inh	DENV2 CPE
Cc1cc(Cl)ccc1OC(C)C(=O)Nc1cccc(S(=O)(=O)N2CCOCC2)c1 (stereo unspecified)	0	.	0
O=C(C[C@H]1C[C@@H]2c3cc(NC(=O)NC4CCCC4)ccc3O[C@@H]2[C@@H](CO)O1)NCc1ccc(Cl)cc1	0	-1	3
C/C=C/c1ccc2c(c1)O[C@@H](CN(C)C(=O)c1ccc(F)cc1)[C@H](C)CN([C@@H](C)CO)S2(=O)=O	1	-1	-9
O=C(O)CCNC(=O)OCC1c2ccccc2-c2ccccc21	.	-5	-3
COc1ccc(NC(=O)Nc2ccc3c(c2)CC(=O)N([C@H](C)CO)C[C@@H](C)[C@@H](CN(C)C(=O)Nc2ccc(C(F)(F)F)cc2)O3)cc1	.	.	-1
C[C@@H]1CCCCO[C@H](CN(C)C(=O)c2ccncc2)[C@@H](C)CN([C@@H](C)CO)C(=O)c2cc(NS(C)(=O)=O)ccc2O1	0	1	-2
CCC(=O)N1CC[C@H]2[C@@H]1c1cc(-c3ccc(F)cc3)ccc1N(C)[C@H]2CO	1	0	-10
COc1ccc(NC(=O)N(C)C[C@H]2OCCCC[C@@H](C)Oc3ccc(NC(=O)C4CCCCC4)cc3C(=O)N([C@@H](C)CO)C[C@H]2C)cc1	0	-5	-5
CCOC(=O)c1sc(NC(=O)c2ccncc2)c(C#N)c1C	0	2	43*
C[C@H](CO)N1C[C@H](C)[C@@H](CN(C)C(=O)C2CCC2)Oc2cc(C#Cc3ccncc3)ccc2S1(=O)=O	-1	-3	6
COc1ccc(C(=S)N2CCOCC2)cc1OC(=O)c1ccccc1	0	-4	24*
O=C(C[C@H]1C=C[C@@H](NC(=O)C2CC2)[C@@H](CO)O1)NCC1CC1	0	0	-2
C[C@@H]1CN([C@@H](C)CO)C(=O)c2cc(-c3ccccc3F)cnc2O[C@@H]1CN(C)C	-1	-3	-1
COc1ccc(NC(=O)N(C)C[C@@H]2OCCCC[C@H](C)Oc3ccc(NC(=O)CCCN(C)C)cc3C(=O)N([C@@H](C)CO)C[C@H]2C)cc1	0	-3	2
O=C(N=Nc1c(O)[nH]c2ccc([N+](=O)[O-])cc12)c1cc(-c2ccccc2Cl)nc2ccccc12	9	23*	-1
COc1cccc(C(=O)Nc2ccc3c(c2)C(=O)N(C)C[C@@H](OC)[C@@H](C)CN(CCc2ccccc2)[C@@H](C)CO3)c1	1	15*	5
Cc1[nH]c2ccccc2c1/C=N/NC(=O)c1cccc(F)c1	4	-2	-5
COc1ccc2c3c(n(C)c2c1)[C@@H](CO)N(C)CC31CN(S(=O)(=O)c2cn(C)cn2)C1	0	.	2
CC(C)c1cn(CC[C@H]2CC[C@H](NS(=O)(=O)c3ccc(F)cc3)[C@@H](CO)O2)nn1	0	20*	18
COC(=O)CN(c1cc(Cl)ccc1OC)S(=O)(=O)c1ccc(OC)c(OC)c1	.	-2	61*
COc1cc(OC)cc(C(=O)NCc2ccc3c(c2)OCO3)c1	.	-10	29*
COc1ccccc1S(=O)(=O)N1CCN(S(=O)(=O)c2cccs2)CC1	0	-4	-9
O=C(Nc1ccc2c(c1)OCO2)N[C@@H]1CC[C@H](CCNC(=O)C2CCC2)O[C@@H]1CO	-1	-3	32*
COc1cccc(C#Cc2ccc3c(c2)[C@H]2[C@H](CCN2S(=O)(=O)c2cccc(OC)c2)[C@@H](CO)N3)c1	0	.	-5
CCC(=O)N1CC[C@@H]2[C@H]1c1cc(C#Cc3ccc(F)cc3)ccc1N[C@@H]2CO	1	-1	-9
SMILES	E-sel inducer	SIRT5 inh	DENV2 CPE
O=C(CCCN1C(=O)/C(=C/c2ccco2)SC1=S)Nc1cccc(C(=O)O)c1	.	42*	1
COc1ccc(-c2csc(C(C)(O)c3ccc(F)c(F)c3)n2)cc1OC (stereo unspecified)	1	-3	21*
COc1ccc2c3c(n(C)c2c1)[C@@H](CO)N(Cc1ccncc1)CC31CCN(C(=O)C2CCCCC2)CC1	0	1	1
Cc1cc(Br)ccc1SCC(=O)OC/C(O)=C(\C#N)c1nc2ccccc2[nH]1	.	21*	5
CO[C@@H]1CN(C)C(=O)c2cc(NC(=O)Nc3cccc(F)c3)ccc2OC[C@@H](C)N(C(C)=O)C[C@@H]1C	0	-5	1
CN(C)c1ccc2c(c1)[C@H]1C[C@@H](CC(=O)NCc3ccc(Oc4ccccc4)cc3)O[C@H](CO)[C@H]1O2	-1	-1	82*
O=C(Nc1ccc(Cl)c(Cl)c1)N[C@H]1CC[C@H](CCn2cc(C3CC3)nn2)O[C@H]1CO	0	5	-1
Cc1noc(C)c1NC(=O)N(C)C[C@H]1Oc2ccc(NC(=O)Nc3ccc(F)cc3)cc2CC(=O)N([C@@H](C)CO)C[C@@H]1C	0	1	8
COCC(=O)N(C)C[C@H]1Oc2ncc(Br)cc2C(=O)N([C@@H](C)CO)C[C@@H]1C	0	10	4
C/C=C/c1ccc2c(c1)O[C@H](CN(C)C(=O)Cc1ccccc1)[C@@H](C)CN([C@@H](C)CO)S2(=O)=O	0	-1	-5
CC(C)NC(=O)N(C)C[C@H]1Oc2ncc(-c3ccccc3F)cc2C(=O)N([C@H](C)CO)C[C@H]1C	0	-4	17
COc1ccc2c3c(n(C)c2c1)[C@@H](CO)N(C(=O)Nc1ccc(F)cc1)CC31CCN(C(=O)CN2CCOCC2)CC1	-1	-8	14
CCCC#Cc1ccc2c(c1)O[C@@H](CN(C)CC1CCOCC1)[C@H](C)CN([C@H](C)CO)S2(=O)=O	0	24*	-4
CC(C)CC#Cc1cnc2c(c1)C(=O)N([C@@H](C)CO)C[C@@H](C)[C@H](CN(C)Cc1ccccc1)O2	0	6	6
C[C@@H]1CN([C@H](C)CO)S(=O)(=O)c2ccc(C3=CCCCC3)cc2O[C@@H]1CN(C)C(=O)Nc1ccc2c(c1)OCO2	0	15*	2
CC(O)CNc1nc2sc3c(c2c(=O)n1Cc1ccco1)CCCCC3 (stereo unspecified)	11	-4	29*
O=C(C[C@@H]1CC[C@@H]2[C@H](COC[C@H](O)CN2Cc2cccc(C(F)(F)F)c2)O1)NCCc1ccccc1	0	1	-1
C[C@H](CO)N1C[C@H](C)[C@@H](CN(C)S(=O)(=O)c2ccc(Cl)cc2)OCCCC[C@H](C)Oc2ccc(NS(=O)(=O)c3ccc(F)cc3)cc2C1=O	.	-2	-6

Screening results as filed in PubChem BioAssay.
